ChEMBL document CHEMBL1127322, “Selective protection and relative importance of the carboxylic acid groups of zaragozic acid A for squalene synthase inhibition” (J Med Chem, 1994)
The source made the active and inactive calls. The rule behind the calls is not given here.

What was measured:
Mus musculus [1] = assay: Tested in vivo for inhibition at a dose of 40 mg/kg, p.o. in oral mouse assay; Not active; format: functional, organism-based; parameters: dose 40 mg/kg
Procedure, shortened: (§1)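 Mice (22.5–27.5 g, six per group) received compound orally as a suspension in 5% emulphor. After 30 min they were given [5-³H]-mevalonolactone sc (0.5 μCi/animal) and were killed 30 min later. Livers were saponified and extracted with petroleum ether, and nonsaponifiable dpm was counted. Inhibition was calculated against incorporation in control animals.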

Mus musculus [2] = assay: Tested in vivo for inhibition at a dose of 40 mg/kg, p.o. in oral mouse assay; format: functional; procedure, shortened: as §1
Mus musculus [3] = assay: Tested in vivo for inhibition at a dose of 24 mg/kg, p.o. in oral mouse assay; format: functional; procedure, shortened: as §1
Mus musculus [4] = assay: Effective dose required for 50 percent inhibition of mouse liver squalene synthase at a dose of 40 mg/kg, po

Structure (SMILES): C=C(CCC12OC(C(=O)O)C(O)(C(=O)OC)C(C(=O)OC)(O1)[C@@H](OC(=O)/C=C/[C@@H](C)C[C@@H](C)CC)[C@H]2O)C(OC(C)=O)[C@H](C)Cc1ccccc1 (some centres undefined)
- inhibition (Mus musculus [1]): inactive

Structure (SMILES): C=C(CCC12OC(C(=O)O)C(O)(C(=O)OC)C(C(=O)O)(O1)[C@@H](OC(=O)/C=C/[C@@H](C)C[C@@H](C)CC)[C@H]2O)C(OC(C)=O)[C@H](C)Cc1ccccc1 (some centres undefined)
- inhibition in vivo at 40 mg/kg (Mus musculus [2]): 43%

Structure (SMILES): C=C(CCC12OC(C(=O)OC)C(O)(C(=O)O)C(C(=O)O)(O1)[C@@H](OC(=O)/C=C/[C@@H](C)C[C@@H](C)CC)[C@H]2O)C(OC(C)=O)[C@H](C)Cc1ccccc1 (some centres undefined)
- inhibition in vivo at 24 mg/kg (Mus musculus [3]): 32%

Structure (SMILES): C=C(CCC12OC(C(=O)OCCC(C)C)C(O)(C(=O)O)C(C(=O)O)(O1)[C@@H](OC(=O)/C=C/[C@@H](C)C[C@@H](C)CC)[C@H]2O)C(OC(C)=O)[C@H](C)Cc1ccccc1 (some centres undefined)
- inhibition in vivo at 40 mg/kg (Mus musculus [2]): 62%

Structure (SMILES): C=C(CCC12OC(C(=O)O)C(O)(C(=O)O)C(C(=O)OC)(O1)[C@@H](OC(=O)/C=C/[C@@H](C)C[C@@H](C)CC)[C@H]2O)C(OC(C)=O)[C@H](C)Cc1ccccc1 (some centres undefined)
- inhibition (Mus musculus [1]): inactive

Structure (SMILES): C=C(CCC12OC(C(=O)O)C(O)(C(=O)O)C(C(=O)O)(O1)[C@@H](OC(=O)/C=C/[C@@H](C)C[C@@H](C)CC)[C@H]2O)C(OC(C)=O)[C@H](C)Cc1ccccc1 (some centres undefined)
- inhibition in vivo at 40 mg/kg (Mus musculus [2]): 11%

Structure (SMILES): C=C(CCC12OC(C(=O)OCCC(C)C)C(O)(C(=O)O)C(C(=O)OC)(O1)[C@@H](OC(=O)/C=C/[C@@H](C)C[C@@H](C)CC)[C@H]2O)C(OC(C)=O)[C@H](C)Cc1ccccc1 (some centres undefined)
- inhibition (Mus musculus [1]): inactive

Structure (SMILES): C=C(CCC12OC(C(=O)OCCC(C)C)C(O)(C(=O)OC)C(C(=O)O)(O1)[C@@H](OC(=O)/C=C/[C@@H](C)C[C@@H](C)CC)[C@H]2O)C(OC(C)=O)[C@H](C)Cc1ccccc1 (some centres undefined)
- ED50 (Mus musculus [4]): 18 mg/kg

Structure (SMILES): C=C(CCC12OC(C(=O)OCc3ccccc3)C(O)(C(=O)O)C(C(=O)O)(O1)[C@@H](OC(=O)/C=C/[C@@H](C)C[C@@H](C)CC)[C@H]2O)C(OC(C)=O)[C@H](C)Cc1ccccc1 (some centres undefined)
- inhibition in vivo at 24 mg/kg (Mus musculus [3]): 36%
